Data set [1] relates to HFF. Put plainly: Cytotoxic concentration for 50% inhibition of cell growth of HSV-1 infected HFF cells determined by CPE assay. In kind it is functional. As to conditions: Homo sapiens.
Data set [2] concerns HFF. The experiment in a line: Cytotoxic concentration for 50% inhibition of cell growth of HSV-1 infected HFF cells determined by VPR assay. As to conditions: Homo sapiens. In kind it is functional.
The test system of data set [3] is HFF. The experiment in a line: Cytotoxic concentration for 50% inhibition of cell growth of HSV-2 infected HFF cells determined by CPE assay. In kind it is functional. As to conditions: Homo sapiens.
For data set [4], the system named is HFF. Put plainly: Cytotoxic concentration for 50% inhibition of cell growth of HSV-2 infected HFF cells determined by VPR assay. The format is functional. As to conditions: Homo sapiens. In outline: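 Run in virus-infected HFF cells within the plaque reduction assay set-up. […] The value was converted from μg/mL to μM.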
Data set [5] deals with HFF. Put plainly: Inhibitory concentration for HSV-1 plaque reduction (VPR) by 50% in HFF cells. The format is functional, cell-based. Particulars: Homo sapiens.
For data set [6], the system named is HFF. The experiment in a line: Inhibitory concentration for HSV-2 plaque reduction (VPR) by 50% in HFF cells. In kind it is functional, cell-based. As to conditions: Homo sapiens.
A further data set concerns Human alphaherpesvirus 1. The experiment in a line: Inhibitory concentration required to reduce HSV-1 induced cytopathogenic effect (CPE) by 50 % in HFF cells. The format is functional, organism-based, herpes simplex virus. As to conditions: Human alphaherpesvirus 1, HFF. Background: Protection from cytopathic effect is a common read-out in antiviral testing.
Another data set deals with Human alphaherpesvirus 2. The experiment in a line: Inhibitory concentration required to reduce HSV-2 induced cytopathogenic effect (CPE) by 50 % in HFF cells. In kind it is functional, organism-based. Particulars: Human alphaherpesvirus 2, HFF.
The nature of data set [7]: Inhibition constant against HSV-1 TK. In kind it is functional, herpes simplex virus.
For data set [8], the species on record is Homo sapiens. Put plainly: Cytotoxic concentration that produces 50% growth inhibition of human skin fibroblast infected with HSV-1. The format is functional.
The species entered for data set [9] is Homo sapiens. Put plainly: Inhibitory concentration required to reduce HSV-1 induced cytopathogenic effect (CPE) in human skin fibroblast. The format is functional, organism-based.
The species named for data set [10] is Homo sapiens. The experiment in a line: Inhibitory concentration required to reduce HSV-1 induced virus plaque reduction (VPR) in human skin fibroblast. In kind it is functional, organism-based.
Data set [11] is filed under the species Homo sapiens. Put plainly: Inhibitory concentration required to reduce HSV-2 induced cytopathogenic effect in human skin fibroblast. The format is functional, organism-based.
For data set [12], the species on record is Homo sapiens. Put plainly: Inhibitory concentration required to reduce HSV-2 induced virus plaque reduction (VPR) in human skin fibroblast. The format is functional, organism-based.
For data set [13], the species on record is Homo sapiens. Put plainly: Cytotoxic concentration that produces 50% growth inhibition of human skin fibroblast in VPR assay. In kind it is functional.
Data set [14] is described as follows: Catalytic rate constant was determined. The format is ADME.
For data set [15], the target named is T1, Thymidine kinase, cytosolic (Homo sapiens) (UniProt P04183).
T1 sequence (whole entry): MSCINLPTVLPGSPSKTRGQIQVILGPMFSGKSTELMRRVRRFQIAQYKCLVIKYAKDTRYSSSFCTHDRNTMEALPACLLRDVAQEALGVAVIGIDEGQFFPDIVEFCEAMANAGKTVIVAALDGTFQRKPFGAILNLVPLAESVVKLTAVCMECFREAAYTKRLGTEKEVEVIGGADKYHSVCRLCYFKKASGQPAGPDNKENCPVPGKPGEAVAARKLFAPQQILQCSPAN
As to conditions: herpes simplex virus.

The subject of data set [16] is Human alphaherpesvirus 3. Put plainly: Antiviral activity against 07/1 strain of thymidine kinase negative (TK-) Varicella-Zoster Virus (VZV). The format is functional, organism-based.
In data set [17] the test system is Human alphaherpesvirus 3. The experiment in a line: Antiviral activity against OKA strain of thymidine kinase positive(TK+) Varicella-Zoster Virus (VZV). The format is functional, organism-based.
Data set [18] can be described thus: Cytotoxic concentration against HSV-1 TK- transfected osteosarcoma cells. The format is functional. Particulars: Human alphaherpesvirus 1. Put shortly:
(§1)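 Osteosarcoma lines (143B-TK⁻ with 0.1 mg/mL 5-BrdU selection; MG-63-hTK1; 143B-TK⁺-HSV1-WT with HAT) grown in MEM/10% FCS. Seeded at 2 × 10³ (143B lines) or 1.5 × 10³ (MG-63) cells/well, exposed to five concentrations over 0.5–500 μM for 4.5 days at 37 °C/5% CO₂. XTT added for 9 h, A450 (ref 750 nm) read against untreated wells. Three independent series in triplicate.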

A short description of data set [19]: Cytotoxic concentration against HSV-1 TK-transfected osteosarcoma cells. As to conditions: Human alphaherpesvirus 1. The format is functional. Put shortly: as §1
A short description of data set [20]: Cytotoxic concentration against non transfected osteosarcoma cells non transfected (MG-63-hTK1). The format is functional. Put shortly: as §1
The nature of data set [21]: Inhibitory activity against HSV-1-TK transfected osteosarcoma cells. The format is functional. In outline:
as §1

Data set [22] relates to Human alphaherpesvirus 3. The experiment in a line: Minimum cytotoxic concentration that causes alterations of VZV infected Osteosarcoma cell morphology. The format is functional.
Data set [23] concerns Human alphaherpesvirus 3. The experiment in a line: Effective concentration against TK+ Varicella-Zoster Virus (VZV) OKA strain. In kind it is functional, organism-based.
In data set [24] the test system is Human alphaherpesvirus 3. The experiment in a line: Effective concentration against TK+ Varicella-Zoster Virus (VZV)YS strain. The format is functional, organism-based.
Data set [25] deals with Human alphaherpesvirus 3. Put plainly: Effective concentration against TK- Varicella-Zoster Virus (VZV) 07/1 strain. The format is functional, organism-based.
In data set [26] the test system is Human alphaherpesvirus 3. Put plainly: Effective concentration against TK- Varicella-Zoster Virus (VZV) YS/R strain. In kind it is functional, organism-based.
Data set [27] deals with Human alphaherpesvirus 3. The experiment in a line: Antiviral activity against YS strain of thymidine kinase positive(TK+) Varicella-Zoster Virus (VZV). The format is functional, organism-based.
In data set [28] the test system is Human alphaherpesvirus 3. Put plainly: Antiviral activity against YS/R strain of thymidine kinase negative(TK-) Varicella-Zoster Virus (VZV). In kind it is functional, organism-based.
A short description of data set [29]: Cytotoxic concentration that produces 50% inhibition of cell growth. The format is functional.
The nature of data set [30]: Minimum cytotoxic concentration that causes microscopically detectable alterations of cell morphology. The format is functional.
The species entered for data set [31] is Homo sapiens. Put plainly: Cytotoxic concentration that produces 50% growth inhibition of human skin fibroblast in CPE assay. In kind it is functional.
Data set [32] relates to Human alphaherpesvirus 3. Put plainly: Cytotoxic concentration that causes growth inhibition of VZV infected Osteosarcoma cells. In kind it is functional.
Data set [33] concerns Thymidine kinase (Herpes simplex virus type 1). The experiment in a line: Catalytic turnover constant against HSV-1 thymidine kinase.

pEC50, pKi: −log10 of the molar value. Some results are limits rather than exact numbers.

As for `Cc1cn([C@H]2C[C@H](O)[C@]3(CO)C[C@H]23)c(=O)[nH]c1=O` [(NORTH)-METHANOCARBATHYMIDINE], the CC50 in the data set on HFF [1] is more than 396 µM; in the data set on HFF [2], more than 79 µM; in the data set with HFF [3], more than 396 µM; with HFF [4], more than 79 µM; in the data set filed under Homo sapiens [8], more than 396 µM; in the data set listed under Homo sapiens [13], more than 79 µM. In addition, the pEC50 in the data set with HFF [5] is 7.40; with HFF [6], 6.33; in the data set with Human alphaherpesvirus 1, 6.92; in the data set on Human alphaherpesvirus 2 it was 6.46; in the data set filed under Homo sapiens [9], 6.92; in the data set filed under Homo sapiens [10], 7.40. For the same compound, the pEC50 in the data set filed under Homo sapiens [11] was 6.46; in the data set listed under Homo sapiens [12], 6.33. The compound further had a pKi in data set [7] of 4.79.
Turning to `Cc1cn([C@H]2C[C@H](O)[C@@H](CO)O2)c(=O)[nH]c1=O` [DOXRIBTIMINE], the k cat in data set [14] and in data set [15] was 0.35 s⁻¹ in each case.
Consider `O=c1[nH]c(=O)n([C@H]2C[C@H](O)[C@]3(CO)C[C@H]23)cc1I`, for which the pEC50 in the data set on Human alphaherpesvirus 3 [16] is less than 5.30; in the data set on Human alphaherpesvirus 1, less than 3.56; in the data set on Human alphaherpesvirus 2, 5.04; in the data set listed under Homo sapiens [9], less than 3.56; in the data set listed under Homo sapiens [11] it was 5.04; in the data set with Human alphaherpesvirus 3 [17], 6.80. In addition, the pEC50 in the data set on Human alphaherpesvirus 3 [23] is 6.80; in the data set with Human alphaherpesvirus 3 [24], 6.92; in the data set on Human alphaherpesvirus 3 [25], less than 5.30; in the data set with Human alphaherpesvirus 3 [26], 5.52; in the data set on Human alphaherpesvirus 3 [27] it was 6.92; in the data set with Human alphaherpesvirus 3 [28], 5.52. In addition, the k cat in data set [14] and in data set [33] was 0.14 s⁻¹ throughout. Also, the CC50 in the data set with HFF [1] is more than 275 µM; in the data set on HFF [3], more than 275 µM; in [18], more than 500 µM; in data set [19], 25 µM; in data set [20] it was 300 µM; in data set [21], 25 µM. The cytotoxic concentration (CC50) in data set [29] is more than 200 µM; in the data set filed under Homo sapiens [31], more than 275 µM; in the data set with Human alphaherpesvirus 3 [32] it was more than 200 µM. The pKi in data set [7] is 4.07. The MCC (with Human alphaherpesvirus 3 [22]; in data set [30]) was more than 5 µM in each case.
Take `Nc1nc2c(ncn2COC(CO)CO)c(=O)[nH]1` [GANCICLOVIR]: the CC50 in data set [18] was determined as 200 µM; in [19], 75 µM; in data set [20], 300 µM; in data set [21], 75 µM. Also, in data set [15], the k cat was 0.1 s⁻¹.

One may read the CC50 as the concentration at which the toxic effect on the cells reaches its halfway point. For orientation: pEC50 means the EC50 on a negative log10 scale, so that one unit is a factor of ten. A lower pEC50 goes with a large EC50. As a reminder, the pKi is −log10 of the Ki, conventionally taken in molar units. A higher pKi goes with a small Ki.
